These results are taken from ChEMBL document CHEMBL4265907, “Design, synthesis and pharmacological evaluation of N4,N6-disubstituted pyrimidine-4,6-diamine derivatives as potent EGFR inhibitors in non-small cell lung cancer” (Eur J Med Chem, 2018).

Structures are written as SMILES.

Data set [1] concerns the target T1, Epidermal growth factor receptor (Homo sapiens, UniProt P00533). Kind of data set: Inhibition of N-terminal GST-tagged wild type human EGFR cytoplasmic domain (669 to 1210 residues) expressed in baculovirus expression system using FAM-labeled peptide as substrate after 10 mins by mobility shift assay.
The target in data set [2] is Epidermal growth factor receptor (Homo sapiens, UniProt P00533, DEL747/DEL747-750). Kind of data set: Inhibition of N-terminal GST-tagged human EGFR del 747-750 mutant cytoplasmic domain expressed in baculovirus expression system using FAM-labeled peptide as substrate after 10 mins by mobility shift assay.
Data set [3] concerns the target Fibroblast growth factor receptor 1 (Homo sapiens) (UniProt P11362). As to the kind of experiment: Inhibition of N-terminal GST-tagged human FGFR1 cytoplasmic domain (398 to 822 residues) expressed in baculovirus expression system at […] using FAM-labeled peptide as substrate after 10 mins by mobility shift assay relative to control. The essentials: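 Caliper mobility-shift kinase assay. Kinase in kinase base buffer was preincubated with compound for 10 min at room temperature. FAM-labelled peptide and ATP at Km were then added, and the reaction ran at 28 °C until quenched with buffer. Screening concentration was 1 µM. Percent inhibition = (max − conversion)/(max − min) × 100, with DMSO as max and a low control as min.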

For data set [4], the system named is A-431. As to the kind of experiment: Antiproliferative activity against human A431 cells after 72 hrs by MTT assay. The format is functional, cell-based. The following applies: A-431, 72 h. The essentials:
(§1)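 Cells seeded at 3000/well in growth medium with 10% FBS and left overnight. Treated in triplicate for 72 h at nine concentrations (0.458 to 30,000 nM), with DMSO-only controls. MTT (5 mg/mL) added for the last 4 h, formazan dissolved in DMSO, absorbance read at 490 nm. IC50 from non-linear sigmoidal dose-response fit.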
On the technique in general: Tetrazolium dyes change colour on reduction, which living cells bring about.

For data set [5], the system named is NCI-H1975. Kind of data set: Antiproliferative activity against human NCI-H1975 cells after 72 hrs by MTT assay. The class given is functional, cell-based. The following applies: NCI-H1975, 72 h. The method in brief: as §1
The subject of a further data set is PC-9. As to the kind of experiment: Antiproliferative activity against human PC9 cells after 72 hrs by MTT assay. The class given is functional, cell-based. As to conditions: PC-9, 72 h. The method in brief: as §1
Data set [6] concerns NCI-H3255. As to the kind of experiment: Induction of apoptosis in human H3255 cells assessed as viable cells at 250 nM after 48 hrs by Annexin V-FITC/PI staining based flow cytometry (reference value: 87.9%). The following applies: NCI-H3255, 48 h, read-out: Activity. The class given is functional. On the technique in general: Flow cytometry measures light scatter and fluorescence of single cells or particles in a stream.

Data set [7] has as its target T1, Epidermal growth factor receptor. Kind of data set: Inhibition of EGFR in human A431 cells assessed as decrease in EGF-induced ERK1/2 phosphorylation by Western blot method. The class given is cell-based. The method in brief:
(§2)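 Cell lysates prepared in protein lysis buffer and cleared at 12,000 g for 10 min at 4 °C. 50 μg protein per lane was run on a gel, transferred to PVDF and immunoblotted, with GAPDH as the loading control.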
(In western blotting, separated proteins are transferred to a membrane and probed.)

Data set [8] has the same target. Kind of data set: Inhibition of EGFR in human A431 cells assessed as decrease in EGF-induced AKT phosphorylation by Western blot method. The class given is cell-based. The essentials:
as §2

The target is the same in data set [9]. As to the kind of experiment: Inhibition of EGFR in human HCC827 cells assessed as decrease in EGF-induced ERK1/2 phosphorylation by Western blot method. The class given is cell-based. The method in brief: as §2
Data set [10] has the same target. Kind of data set: Inhibition of EGF-induced EGFR autophosphorylation at Y1068 residues in human HCC827 cells by Western blot method. The format is cell-based. The method in brief:
as §2

Data set [11] concerns NCI-H3255. As to the kind of experiment: Induction of apoptosis in human H3255 cells assessed as necrotic cells at 500 nM after 48 hrs by Annexin V-FITC/PI staining based flow cytometry (reference value: 7.06%). The class given is functional.
The subject of data set [12] is NCI-H3255. As to the kind of experiment: Induction of apoptosis in human H3255 cells assessed as early apoptotic cells at 1000 nM after 48 hrs by Annexin V-FITC/PI staining based flow cytometry (reference value: 3.22%). The format is functional.
Data set [13] relates to NCI-H3255. As to the kind of experiment: Induction of apoptosis in human H3255 cells assessed as late apoptotic cells at 1000 nM after 48 hrs by Annexin V-FITC/PI staining based flow cytometry (reference value: 1.77%). The format is functional.
Data set [14] deals with A-431. As to the kind of experiment: Induction of apoptosis in human A431 cells assessed as viable cells at 250 nM after 48 hrs by Annexin V-FITC/PI staining based flow cytometry (reference value: 90.3%). The class given is functional. As to conditions: A-431, 48 h, read-out: Activity.
Data set [15] relates to A-431. Kind of data set: Induction of apoptosis in human A431 cells assessed as necrotic cells at 250 nM after 48 hrs by Annexin V-FITC/PI staining based flow cytometry (reference value: 4.16%). The format is functional.
The test system of data set [16] is A-431. As to the kind of experiment: Induction of apoptosis in human A431 cells assessed as necrotic cells at 500 nM after 48 hrs by Annexin V-FITC/PI staining based flow cytometry (reference value: 4.16%). The class given is functional.
The subject of data set [17] is HCC827. As to the kind of experiment: Induction of apoptosis in human HCC827 cells assessed as viable cells at 250 nM after 48 hrs by Annexin V-FITC/PI staining based flow cytometry (reference value: 94.6%). The format is functional. The following applies: HCC827, 48 h, read-out: Activity.
Data set [18] concerns HCC827. Kind of data set: Induction of apoptosis in human HCC827 cells assessed as necrotic cells at 500 nM after 48 hrs by Annexin V-FITC/PI staining based flow cytometry (reference value: 1.41%). The class given is functional.
Data set [19] relates to HCC827. As to the kind of experiment: Induction of apoptosis in human HCC827 cells assessed as late apoptotic cells at 1000 nM after 48 hrs by Annexin V-FITC/PI staining based flow cytometry (reference value: 1.15%). The class given is functional.
For data set [20], the system named is NCI-H1975. Kind of data set: Induction of apoptosis in human NCI-H1975 cells assessed as necrotic cells at 250 nM after 48 hrs by Annexin V-FITC/PI staining based flow cytometry (reference value: 2.31%). The format is functional.
For data set [21], the system named is NCI-H1975. Kind of data set: Induction of apoptosis in human NCI-H1975 cells assessed as viable cells at 500 nM after 48 hrs by Annexin V-FITC/PI staining based flow cytometry (reference value: 93.7%). The class given is functional. The following applies: NCI-H1975, 48 h, read-out: Activity.
Data set [22] concerns NCI-H1975. As to the kind of experiment: Induction of apoptosis in human NCI-H1975 cells assessed as early apoptotic cells at 1000 nM after 48 hrs by Annexin V-FITC/PI staining based flow cytometry (reference value: 2.07%). The class given is functional.
In data set [23] the test system is HCC827. As to the kind of experiment: Induction of apoptosis in human HCC827 cells assessed as viable cells after 48 hrs by Annexin V-FITC/PI staining based flow cytometry. The class given is functional, cell-based.
Data set [24] has as its system NCI-H1975. Kind of data set: Cell cycle arrest in human NCI-H1975 cells assessed as accumulation at G2/M phase after 24 hrs by propidium iodide staining based flow cytometry. The class given is functional. The method in brief:
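NCI-H1975 cells (2×10^5) seeded in 6-well plates overnight, then treated 24 h at 50, 100, 250 or 500 nM; 1‰ DMSO medium as control. Cells harvested, washed in cold PBS, fixed in 70% cold ethanol at −20 °C overnight, stained with PI/RNase buffer and analysed by flow cytometry. n=3.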

Data set [25] is described as follows: AUC (0 to t) in Sprague-Dawley rat at 30 mg/kg, po by UPLC-MS/MS analysis. The class given is ADME, organism-based. As to conditions: in vivo. The method in brief:
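Four female and four male Sprague-Dawley rats, 200-220 g, fasted 12 h, then given a single oral dose of 30 mg/kg as a 0.5% CMC-Na suspension. Blood sampled at 0.083, 0.25, 0.5, 1, 2, 4, 8 and 24 h, plasma separated by centrifugation at 4000 r/min for 10 min, and analysed by UPLC–MS/MS. Parameters reported as mean ± SD, n=6.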

Chain of Epidermal growth factor receptor (Homo sapiens, UniProt P00533, DEL747/DEL747-750) (P00533 with tags, fused parts or gaps DEL747/DEL747-750 limits assumed): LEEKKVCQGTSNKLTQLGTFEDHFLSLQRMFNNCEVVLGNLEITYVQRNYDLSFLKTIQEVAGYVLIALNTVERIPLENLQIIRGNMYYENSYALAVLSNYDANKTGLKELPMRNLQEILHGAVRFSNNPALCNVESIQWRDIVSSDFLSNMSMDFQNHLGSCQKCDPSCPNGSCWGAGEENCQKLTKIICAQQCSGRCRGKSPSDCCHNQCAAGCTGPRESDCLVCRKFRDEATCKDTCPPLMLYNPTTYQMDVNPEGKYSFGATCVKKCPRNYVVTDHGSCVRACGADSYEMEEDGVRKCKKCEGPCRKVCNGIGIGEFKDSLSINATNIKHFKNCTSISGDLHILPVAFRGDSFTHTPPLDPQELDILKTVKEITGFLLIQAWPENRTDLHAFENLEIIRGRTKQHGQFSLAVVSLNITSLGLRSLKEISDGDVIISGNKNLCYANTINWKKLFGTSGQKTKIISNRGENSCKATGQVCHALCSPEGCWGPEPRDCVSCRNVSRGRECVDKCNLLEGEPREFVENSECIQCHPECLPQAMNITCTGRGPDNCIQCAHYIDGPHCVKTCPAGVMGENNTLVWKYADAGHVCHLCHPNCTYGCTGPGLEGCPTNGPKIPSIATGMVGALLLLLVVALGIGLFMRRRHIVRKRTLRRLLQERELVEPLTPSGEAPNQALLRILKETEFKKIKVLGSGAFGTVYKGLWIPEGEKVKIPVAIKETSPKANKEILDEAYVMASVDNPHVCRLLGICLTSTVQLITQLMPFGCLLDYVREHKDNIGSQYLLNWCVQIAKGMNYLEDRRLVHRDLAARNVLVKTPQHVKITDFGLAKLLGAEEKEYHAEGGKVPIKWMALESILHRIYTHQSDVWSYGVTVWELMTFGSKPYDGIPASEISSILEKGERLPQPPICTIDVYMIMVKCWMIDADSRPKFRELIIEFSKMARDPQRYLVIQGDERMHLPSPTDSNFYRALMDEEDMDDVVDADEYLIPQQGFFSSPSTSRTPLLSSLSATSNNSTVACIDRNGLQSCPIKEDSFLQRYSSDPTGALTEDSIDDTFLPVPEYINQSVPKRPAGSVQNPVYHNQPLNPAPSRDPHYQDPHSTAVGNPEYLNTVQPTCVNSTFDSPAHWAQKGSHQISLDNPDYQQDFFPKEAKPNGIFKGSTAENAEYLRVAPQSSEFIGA
T1 sequence (P00533 whole entry, the tested form may be a part): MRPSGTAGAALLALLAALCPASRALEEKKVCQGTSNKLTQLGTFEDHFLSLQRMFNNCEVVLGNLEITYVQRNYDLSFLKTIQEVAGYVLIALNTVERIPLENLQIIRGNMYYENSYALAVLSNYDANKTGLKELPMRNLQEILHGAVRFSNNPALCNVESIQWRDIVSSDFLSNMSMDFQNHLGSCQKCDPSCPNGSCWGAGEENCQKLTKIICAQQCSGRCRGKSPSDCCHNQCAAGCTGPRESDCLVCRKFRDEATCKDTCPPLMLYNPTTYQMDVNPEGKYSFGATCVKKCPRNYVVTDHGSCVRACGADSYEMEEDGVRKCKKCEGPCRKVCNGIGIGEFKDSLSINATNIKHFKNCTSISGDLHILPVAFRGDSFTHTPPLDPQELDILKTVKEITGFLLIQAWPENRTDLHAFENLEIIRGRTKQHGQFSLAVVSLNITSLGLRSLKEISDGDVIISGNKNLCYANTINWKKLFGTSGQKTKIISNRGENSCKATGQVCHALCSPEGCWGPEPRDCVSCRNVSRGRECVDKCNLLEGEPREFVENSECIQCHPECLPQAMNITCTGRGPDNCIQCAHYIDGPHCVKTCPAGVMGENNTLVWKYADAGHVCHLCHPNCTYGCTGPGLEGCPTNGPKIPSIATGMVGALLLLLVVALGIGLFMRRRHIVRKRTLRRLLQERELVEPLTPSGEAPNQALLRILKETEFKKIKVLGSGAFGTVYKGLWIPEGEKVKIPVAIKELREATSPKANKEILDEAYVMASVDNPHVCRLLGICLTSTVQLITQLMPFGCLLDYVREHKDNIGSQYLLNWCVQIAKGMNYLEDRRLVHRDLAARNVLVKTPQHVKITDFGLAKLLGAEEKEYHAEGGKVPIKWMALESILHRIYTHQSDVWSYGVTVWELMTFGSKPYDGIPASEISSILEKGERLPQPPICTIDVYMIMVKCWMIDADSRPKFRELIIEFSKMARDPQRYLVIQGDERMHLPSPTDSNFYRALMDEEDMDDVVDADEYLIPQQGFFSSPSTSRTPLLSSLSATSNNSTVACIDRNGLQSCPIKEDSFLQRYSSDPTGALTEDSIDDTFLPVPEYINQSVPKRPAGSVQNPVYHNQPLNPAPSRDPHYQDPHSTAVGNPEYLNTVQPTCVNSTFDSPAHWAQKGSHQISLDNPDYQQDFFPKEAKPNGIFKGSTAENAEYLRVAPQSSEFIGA

A word on the IC50: it is the concentration that inhibits the measured activity by half. For orientation: inhibition means the relative decrease from the control value, in per cent. In the case of `CCOC(=O)c1ccc(Nc2cc(NC(=O)CCCC(=O)O)ncn2)cc1`, the 50% inhibitory concentration (IC50) in data set [1] stood at 48 nM; in data set [2], 21 nM. The inhibition in data set [3] was -5.3%.

As for `O=C(O)CCCC(=O)Nc1cc(N2CCOCC2)ncn1`, the IC50 in data set [1] was determined as 53 nM; in [2], 11 nM; in the data set with A-431 [4] it was 780 nM; in the data set on NCI-H1975 [5], 1160 nM; in the data set on PC-9, 560 nM.

In the case of `COc1ccc(Nc2cc(NC(=O)c3ccccc3)ncn2)cc1`, the IC50 turned out to be 81 nM in data set [1]; 26 nM in data set [2]; 9460 nM in the data set with A-431 [4]; 11400 nM with NCI-H1975 [5]; 660 nM with PC-9. Besides, the inhibition in data set [3] is 2.8%.

With `COc1cccc(Nc2cc(NC(=O)CCCC(=O)O)ncn2)c1`, the 50% inhibitory concentration (IC50) in data set [1] is 37 nM; in data set [2] it was 12 nM. Moreover, the inhibition in [3] is -5.5%.

Regarding `O=C(O)CCCC(=O)Nc1cc(Nc2cccc(Cl)c2)ncn1`, the values for the IC50 in the data set with A-431 [4], with NCI-H1975 [5] and in the data set with PC-9 were more than 30000 nM, more than 30000 nM and 2000 nM, respectively. For the same compound, the inhibition in [3] was -8.8%.

Usually AUC(0-t) stands for the area under the concentration-time curve up to a stated or last time point. A lower AUC(0-t) goes with less exposure. Turning to `COc1cccc(Nc2cc(Nc3cc(OC)ccc3OC)ncn2)c1`, the 50% inhibitory concentration (IC50) is 740 nM in the data set on A-431 [4], 890 nM with NCI-H1975 [5] and 450 nM in the data set on PC-9. Moreover, the viability at 0.25 µM came out at 79.2% in the data set on NCI-H3255 [6], 79.3% in the data set on A-431 [14] and 61.9% in the data set with HCC827 [17]. Moreover, the inhibition result in data set [7] is “Dose-dependent effect”; in data set [8] it was “Dose-dependent effect”; in [9], “Dose-dependent effect”; in data set [10] it was “Dose-dependent effect”; in [3], -9.3%. For the same compound, the Activity is reported as 4.88% in the data set on NCI-H3255 [11]; 17.6% in the data set with NCI-H3255 [12]; 10.6% with NCI-H3255 [13]; 3.41% in the data set on A-431 [15]; 5.66% with A-431 [16]; 9.2% in the data set with HCC827 [18]. In addition, the Activity in the data set with HCC827 [19] is 14.4%; in the data set with NCI-H1975 [20], 7.95%; in the data set on NCI-H1975 [22], 27.8%; in the data set with HCC827 [23], “Dose-dependent effect”; with NCI-H1975 [24] it was “Dose-dependent effect”. Moreover, the viability at 0.5 µM in the data set on NCI-H1975 [21] was 52.5%. The same compound showed an AUC(0-t) in [25] of 5700 ng·h/mL.
